Measurements from ChEMBL document CHEMBL4622983, “Structure-Activity Relationship Studies of α-Ketoamides as Inhibitors of the Phospholipase A and Acyltransferase Enzyme Family” (J Med Chem, 2020).

What was measured:
Format in all cases: cell-free, HEK-293T
[1] = target: T1, Phospholipase A and acyltransferase 3 (Homo sapiens, UniProt P53816); experiment: Inhibition of full-length C-terminal FLAG-tagged human PLAAT3 expressed in HEK293T cell lysate preincubated for 30 mins followed by MB064 addition and measured after 20 mins by SDS-PAGE based ABPP analysis
T1 sequence (P53816 whole entry): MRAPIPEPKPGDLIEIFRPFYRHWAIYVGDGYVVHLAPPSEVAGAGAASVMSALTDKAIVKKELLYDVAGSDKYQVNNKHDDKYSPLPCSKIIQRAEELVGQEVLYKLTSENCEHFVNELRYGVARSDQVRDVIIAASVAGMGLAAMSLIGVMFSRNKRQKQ
Summary of the method: (§1)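 Dose–response competitive ABPP on cytosol only, from HEK293T overexpressing FLAG-tagged PLAAT. Inhibitor 30 min rt, then MB064 20 min rt. PLAAT2 0.25 μg/μL with 250 nM probe; PLAAT3 0.5 μg/μL with 250 nM; PLAAT4 and PLAAT5 1 μg/μL with 500 nM. Fluorescence normalized to Coomassie. IC50 from curves, reported as pIC50 ± SEM, n = 3.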

[2] = target: T2, Phospholipase A and acyltransferase 2 (Homo sapiens, UniProt Q9NWW9); experiment: Inhibition of full-length C-terminal FLAG-tagged human PLAAT2 expressed in HEK293T cell lysate preincubated for 30 mins followed by MB064 addition and measured after 20 mins by SDS-PAGE based ABPP analysis; summary of the method: as §1
T2 sequence (Q9NWW9 whole entry): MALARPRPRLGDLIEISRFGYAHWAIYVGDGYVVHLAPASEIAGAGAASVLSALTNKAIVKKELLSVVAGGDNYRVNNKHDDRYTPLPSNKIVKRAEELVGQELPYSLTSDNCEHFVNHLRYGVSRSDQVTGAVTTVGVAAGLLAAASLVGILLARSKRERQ

[3] = target: T3, Phospholipase A and acyltransferase 4 (Homo sapiens, UniProt Q9UL19); experiment: Inhibition of full-length C-terminal FLAG-tagged human PLAAT4 expressed in HEK293T cell lysate preincubated for 30 mins followed by MB064 addition and measured after 20 mins by SDS-PAGE based ABPP analysis; summary of the method: as §1
T3 sequence (Q9UL19 whole entry): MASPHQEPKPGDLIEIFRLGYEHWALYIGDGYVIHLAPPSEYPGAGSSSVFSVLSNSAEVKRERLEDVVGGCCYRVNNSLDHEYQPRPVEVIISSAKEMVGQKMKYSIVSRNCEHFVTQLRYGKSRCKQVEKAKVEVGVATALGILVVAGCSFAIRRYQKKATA

[4] = target: T4, Phospholipase A and acyltransferase 5 (Homo sapiens, UniProt Q96KN8); experiment: Inhibition of full-length C-terminal FLAG-tagged human PLAAT5 expressed in HEK293T cell lysate preincubated for 30 mins followed by MB064 addition and measured after 20 mins by SDS-PAGE based ABPP analysis; summary of the method: as §1
T4 sequence (Q96KN8 whole entry): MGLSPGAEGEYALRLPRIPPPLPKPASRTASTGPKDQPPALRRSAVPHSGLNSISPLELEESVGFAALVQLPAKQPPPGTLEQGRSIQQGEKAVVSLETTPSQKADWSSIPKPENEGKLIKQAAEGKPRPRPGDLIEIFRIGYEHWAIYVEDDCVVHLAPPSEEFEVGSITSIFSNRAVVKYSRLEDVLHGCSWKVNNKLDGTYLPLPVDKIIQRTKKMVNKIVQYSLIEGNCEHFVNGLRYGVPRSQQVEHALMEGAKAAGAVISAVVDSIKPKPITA

SMILES	pIC50 ([1]; hek-293t)	IC50 [2] [nM]	IC50 [1] [nM]	IC50 [3] [nM]	IC50 [4] [nM]
O=C(CCCc1ccccc1)C(=O)NCCc1ccc(Oc2ccc(C(F)(F)F)nc2)cc1		200	158	79.4	79.4
O=C(CCc1ccccc1)C(F)(F)C(=O)NCc1ccccc1		> 10000	> 10000	> 10000	> 10000
O=C(CCCc1ccccc1)C(=O)NCCc1ccc(Br)cc1		251	158	200	10
O=C(/C=C/c1ccc(Br)cc1)C(=O)NCCc1ccccc1		5010	2510	6310	631
O=C(NCc1ccccc1)C(F)(F)C(O)CCc1ccccc1 (stereo unspecified)		> 10000	> 10000	> 10000	> 10000
CC(=O)C(=O)NCCc1ccccc1		> 10000	> 10000	> 10000	> 10000
O=C(CCCCc1ccccc1)C(=O)NCCc1ccccc1		3160	1000	1580	158
O=C(/C=C/c1cccc(Br)c1)C(=O)NCCc1ccccc1		> 10000	> 10000	7940	3160
O=C(CCc1ccccc1)C(F)(F)C(=O)NCCc1ccccc1		> 10000	> 10000	> 10000	> 10000
O=C(CCCc1ccccc1)C(=O)NCCc1ccc(Oc2cnccn2)cc1		501	251	631	63.1
O=C(CCCc1ccccc1)C(=O)NCCc1ccccc1Cl		6310	1260	2510	794
O=C(CCc1ccc(C(F)(F)F)cc1)C(=O)NCCc1ccccc1		2000	7940	2510	316
O=C(NCCc1ccccc1)C(=O)c1ccccc1		> 10000	> 10000	> 10000	> 10000

The next lines start with the values.

pIC50 ([1]; hek-293t)	IC50 [2] [nM]	IC50 [1] [nM]	IC50 [3] [nM]	IC50 [4] [nM]	SMILES
6					O=C(CCc1ccc(Cl)cc1)C(=O)NCCc1ccccc1
	2000	100	1000	100	O=C(CCc1ccc(Cl)c(Cl)c1)C(=O)NCCc1ccccc1
	7940	5010	10000	1580	O=C(CCc1ccc(F)cc1)C(=O)NCCc1ccccc1
	2510	1580	1260	1260	O=C(CCc1cccc(Cl)c1)C(=O)NCCc1ccccc1
	> 10000	> 10000	> 10000	> 10000	CN1CCN(C(=O)C(=O)CCc2ccc(Cl)cc2)CC1
	> 10000	> 10000	> 10000	> 10000	COCCN(CCOC)C(=O)C(=O)CCc1ccc(Cl)cc1
	> 10000	> 10000	> 10000	> 10000	O=C(NCCc1ccccc1)C(=O)c1ccc(Cl)cc1
	> 10000	> 10000	> 10000	> 10000	O=C(CCc1ccc(Cl)cc1)C(=O)N1CCCCC1
	631	1000	1580	200	O=C(CCc1ccc(Cl)cc1)C(=O)NCCCCc1ccccc1
	2510	1580	2510	251	O=C(CCc1ccc(Cl)cc1)C(=O)NCc1ccccc1
	> 10000	> 10000	> 10000	> 10000	O=C(CCc1ccc(Cl)cc1)C(=O)N1CCCC1
	1260	251	794	63.1	O=C(CCCc1ccccc1)C(=O)NCCc1ccc(Cl)cc1Cl
	2510	7940	3980	1000	CCNC(=O)C(=O)CCc1ccc(Cl)cc1
